Data as given in ChEMBL document CHEMBL1125887, “Nucleosides and nucleotides. 94. Radical deoxygenation of tert-alcohols in 1-(2-C-alkylpentofuranosyl) pyrimidines: synthesis of (2'S)-2'-deoxy-2'-C-methylcytidine, an antileukemic nucleoside” (J Med Chem, 1991).
Values after ≈ are worked out from the molar mass of the structure shown.

Experiments:
L1210 = assay: Concentration required for 50% inhibition of cell growth of L1210 leukemic cell lines in mouse.; type: functional, cell-based
Method in brief: (§1)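 MTT growth assay: each tumor cell line seeded at 1 × 10^4 cells/well and incubated with or without test compound for 72 h. MTT was then added and OD at 570 nm was read. % inhibition = [1 − OD(sample well)/OD(control well)] × 100. IC50 is the concentration in μg/mL giving 50% inhibition of cell growth.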

K562 = assay: Concentration required for 50% inhibition of cell growth of K562 leukemic cell lines in human.; type: functional, cell-based
Method in brief: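 Tumour cells seeded at 1 × 10^4/well were grown with or without test compound for 72 h. MTT was then added and OD at 570 nm read. % inhibition = [1 − OD(sample)/OD(control)] × 100. IC50 is the concentration in μg/mL giving 50% growth inhibition.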

PC10 = assay: Concentration required for 50% inhibition of human lung squamous cell carcinoma PC10 solid cell lines.; type: functional, cell-based; method in brief: as §1
T-24 = assay: Concentration required for 50% inhibition of human bladder transitional-cell carcinoma T24 solid cell lines.
CCRF-CEM = assay: Concentration required for 50% inhibition of cell growth of CCRF CEM leukemic cell lines in human.; type: functional, cell-based; method in brief: as §1
PC-14 = assay: Concentration required for 50% inhibition of human lung squamous cell carcinoma PC14 solid cell lines.; type: functional, cell-based; method in brief: as §1
[1] = tested on: KATO III stomach cancer cell line; assay: Concentration required for 50% inhibition of human […] carcinoma KATO III solid cell lines.; type: functional, cell-based; method in brief: as §1
U-937 = assay: Concentration required for 50% inhibition of cell growth of U937 leukemic cell lines in human.; type: functional, cell-based; method in brief: as §1
SW480 = assay: Concentration required for 50% inhibition of human […] carcinoma SW 480 solid cell lines.; type: functional, cell-based; method in brief: as §1
MOLT-4 = assay: Concentration required for 50% inhibition of cell growth of MOLT-4 leukemic cell lines in human.; type: functional, cell-based; method in brief: as §1
HL-60 = assay: Concentration required for 50% inhibition of cell growth of HL60 leukemic cell lines in human.; type: functional, cell-based; method in brief: as §1
TE-2 = assay: Concentration required for 50% inhibition of human […] squamous cell carcinoma TE2 solid cell lines.; type: functional, cell-based; method in brief: as §1

C[C@]1(O)[C@H](O)[C@@H](CO)O[C@H]1n1ccc(N)nc1=O
IC50 (L1210): > 100 µg/mL

C[C@@]1(O)[C@H](O)[C@@H](CO)O[C@H]1n1ccc(N)nc1=O
IC50 (L1210): 12 µg/mL (≈ 46.6 µM)

O=c1[nH]cc(F)c(=O)[nH]1 [FLUOROURACIL]
IC50 (K562): 3.8 µg/mL (≈ 29.2 µM)
IC50 (PC10): > 100 µg/mL

C[C@H]1[C@H](O)[C@@H](CO)O[C@H]1n1ccc(N)nc1=O
IC50 (K562): 2.2 µg/mL (≈ 9.12 µM)
IC50 (T-24): 1.1 µg/mL (≈ 4.56 µM)
IC50 (PC10): 81.8 µg/mL (≈ 339 µM)
IC50 (L1210): 0.26 µg/mL (≈ 1.08 µM)
IC50 (CCRF-CEM): 0.15 µg/mL (≈ 0.622 µM)
IC50 (PC-14): > 100 µg/mL
IC50 [1]: > 100 µg/mL
IC50 (U-937): 0.38 µg/mL (≈ 1.58 µM)
IC50 (SW480): > 100 µg/mL
IC50 (MOLT-4): 0.032 µg/mL (≈ 0.133 µM)
IC50 (HL-60): 0.65 µg/mL (≈ 2.69 µM)
IC50 (TE-2): > 100 µg/mL

CC[C@@H]1C(O)[C@@H](CO)O[C@H]1n1ccc(N)nc1=O (some centres not stated)
IC50 (L1210): > 100 µg/mL

Cc1cn([C@@H]2O[C@H](CO)C(O)[C@H]2C)c(=O)[nH]c1=O (some centres not stated)
IC50 (L1210): 32 µg/mL (≈ 125 µM)

C[C@@H]1[C@H](O)[C@@H](CO)O[C@H]1n1ccc(N)nc1=O
IC50 (L1210): 40 µg/mL (≈ 166 µM)

Nc1ccn([C@@H]2O[C@H](CO)[C@@H](O)[C@@H]2O)c(=O)n1 [CYTARABINE]
IC50 (T-24): > 100 µg/mL
IC50 (PC10): > 100 µg/mL
IC50 (PC-14): > 100 µg/mL
IC50 [1]: > 100 µg/mL
IC50 (U-937): 0.31 µg/mL (≈ 1.27 µM)
IC50 (SW480): > 100 µg/mL
IC50 (HL-60): > 0.1 µg/mL
IC50 (TE-2): > 100 µg/mL
